Drawing on PubChem BioAssay AID624174 (Southern Research Specialized Biocontainment Screening …, 2012), this text covers IC50 and inhibition for 44 molecules.

The source made the active and inactive calls.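 How the source made its calls: active means inhibition of 30% or more at any tested concentration; inactive means the rest.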

The first experiment concerns the target Aspartyl aminopeptidase (Homo sapiens) (UniProt Q9ULA0). The experiment is described as follows: hM18AAP inhibitors, dose response, selectivity assay for PFM18AAP inhibitor project, biochemical, QFRET, H-Glu-NHMec substrate, set 3 (AID 624174). The settings on record: purified recombinant hM18AAP, H-Glu-NHMec fluorescence. The method in brief:
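Test system: purified recombinant human M18 aspartyl aminopeptidase (hM18AAP) / Quantity: hM18AAP enzyme at 5 µg/mL final / Medium: Tris pH 7.5, CoCl2, DMSO / Doses: 10-point twofold series, 100 down to 0.2 µM / Timing: enzyme reaction 90 min at room temperature / Signal: NHMec fluorescence at 370/460 nm / Measure: % inhibition and IC50 from logistic fit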
Regarding `CN(CCc1ccc(O)c(O)c1)c1ccnc2cc(Cl)ccc12`, the IC50 is 7.67 µM.
In the case of `CN(CCCc1ccc(O)c(O)c1)c1ccnc2ccccc12`, the IC50 is 9.65 µM.
With `Oc1cccc(CCNc2ccnc3ccccc23)c1O`, the IC50 was 11.6 µM.
`CN(CCc1ccc(O)c(O)c1)c1ccnc2c(F)cccc12`: the 50% inhibitory concentration (IC50) was 7.92 µM.
On the same count and under the same terms, to `Cc1cccc2c(NCCc3ccc(O)c(O)c3)ccnc12` belongs 12.7 µM; to `Oc1ccc(C2CCN(c3ccnc4ccccc34)C2)cc1O` (centres undefined), 5.59 µM; to `Oc1ccc(C2CCCN(c3ccnc4ccccc34)C2)cc1O` (centres undefined), 5.59 µM.
Still for that read-out and setting: to `CC(Cc1ccc(O)c(O)c1)Nc1ccnc2ccccc12` (centres undefined) belongs 14.4 µM.
Take `Cc1cc(N(C)CCc2ccc(O)c(O)c2)c2ccccc2n1`: the IC50 was 9.75 µM.
Consider `Oc1ccc(CCNc2ccnc3c(F)cccc23)cc1O`, for which the IC50 was 8.36 µM.
Same read-out and setting: under `Oc1ccc(C2CCN(c3ccnc4ccccc34)CC2)cc1O` stands 4.68 µM; under `CN(CCc1ccc(O)c(O)c1)c1ncnc2ccccc12`, 6.74 µM.
Still for that read-out and setting: to `Oc1ccc(CCNc2ccnc3cc(Cl)ccc23)cc1O` belongs 13.6 µM; to `Cc1cccc2c(N(C)CCc3ccc(O)c(O)c3)ccnc12`, 10.5 µM.
The same measure, in the same setting: under `Oc1ccc(CCCNc2c3c(nc4ccccc24)CCCC3)cc1O` stands 9.5 µM; under `CC(C)(CNc1ccnc2ccccc12)c1ccc(O)c(O)c1`, 35 µM.

The experiment is the same for the next values; noted with them: purified recombinant hM18AAP, H-Glu-NHMec fluorescence; at 100 µM (top of the series).
In the case of `COc1ccc(CCNc2ccnc3c(C)cccc23)cc1OC`, the inhibition result is “inactive”.
On the same count and under the same terms, under `CCN(CCc1ccc(O)c(O)c1)c1c2ccccc2nc2ccccc12` stands “inactive”; under `COc1ccc(CCNc2cc(C)nc3ccccc23)cc1OC`, “inactive”.
The same measure, in the same setting: to `COc1ccc(CCN(C)c2ccnc3c(C)cccc23)cc1OC` belongs “inactive”; to `COc1cc(Br)c(CCNc2c3c(nc4ccccc24)CCCC3)cc1OC`, “inactive”.
For `Nc1c2ccccc2nc2ccccc12`, the inhibition entry was “inactive”.
The same measure, in the same setting: to `COc1ccc(CCCNc2c3c(nc4ccccc24)CCCC3)cc1OC` belongs “inactive”; to `CN(CCc1ccc(O)c(O)c1)c1c2ccccc2nc2ccccc12`, “inactive”.
Still for that read-out and setting: to `Clc1c2c(nc3ccccc13)CCCC2` belongs “inactive”.
The same measure, in the same setting: under `COc1ccc(CCN(C)c2ccnc3c(F)cccc23)cc1OC` stands “inactive”; under `CCOc1ccc2nccc(N(C)CCc3ccc(OC)c(OC)c3)c2c1`, “inactive”; under `COc1ccc(CCN(C)c2cc(C)nc3ccccc23)cc1OC`, “inactive”.
Regarding `COc1ccc(CCN(C)c2c3ccccc3nc3ccccc23)cc1OC`, the inhibition result is “inactive”.
The same measure, in the same setting: under `COc1ccc(CCN(C)c2ccnc3cc(Cl)ccc23)cc1OC` stands “inactive”; under `COc1ccc(CCNc2ccnc3cc(Cl)ccc23)cc1OC`, “inactive”.
For `COc1ccc(CCN(C)c2ncnc3ccccc23)cc1OC`, the inhibition entry is “inactive”.
With `COc1ccc(C2CCN(c3ccnc4ccccc34)CC2)cc1OC`, the inhibition result was “inactive”.
Still for that read-out and setting: to `COc1ccc(CCNc2ccnc3c(F)cccc23)cc1OC` belongs “inactive”; to `COc1cc(Br)c(CCNc2c3ccccc3nc3ccccc23)cc1OC`, “inactive”; to `COc1ccc(CCCN(C)c2c3ccccc3nc3ccccc23)cc1OC`, “inactive”.
On to `CCOc1ccc2nccc(NCCc3ccc(OC)c(OC)c3)c2c1`, for which the inhibition entry is “inactive”.
Turning to `COc1ccc(C2CCN(c3ccnc4ccccc34)C2)cc1OC` (centres undefined), the inhibition entry was “inactive”.
Turning to `CCN(CCc1ccc(OC)c(OC)c1)c1c2ccccc2nc2ccccc12`, the inhibition result is “inactive”.
`CN(CCCc1ccc(O)c(O)c1)c1c2ccccc2nc2ccccc12`: the inhibition result is “inactive”.
Still for that read-out and setting: under `COc1cc(Br)c(CCNc2ccnc3ccccc23)cc1OC` stands “inactive”.
Same read-out and setting: to `COc1ccc(CCNC(=O)c2cc(C)ccc2N)cc1OC` belongs “inactive”; to `COc1ccc(CCNc2c3c(nc4ccc(C)cc24)CCCC3)cc1OC`, “inactive”.
Turning to `COc1ccc(CCNc2ncnc3ccccc23)cc1OC`, the inhibition entry is “inactive”.

Usually IC50 stands for the midpoint of a concentration-inhibition curve.
